Sampled rows, rich in hits. Any-hit rate of the full collection: about 7.4%.
S1P3 agonist: agonists of human S1P3 receptor. Q99500. S1P3 NFAT-BLA reporter cells, agonism, FRET ratio; relative to 1 µM S1P, basal subtracted. activation, % at 4.5 µM. actives 0.1% (n = 60,000). AID 373;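 active means activation above the screen-wide mean plus 3 SD, cut at about 4.5% in these data, passing the limit was not always enough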
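Assay system: stable CHO line with human S1P3, Gα16, NFAT-BLA reporter; Detection: FRET β-lactamase substrate fluorescence, excitation 405 nm, 460/535 nm emission ratio, background-subtracted; Read-out: percent activation versus median 1 µM S1P response, basal-subtracted, per plate; Incubation: cells plated overnight, compound 4 h 37 °C, substrate 2 h RT.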
M1 ag: M1 muscarinic receptor agonism | CHO-M1 cells, Fluo-4 calcium fluorescence, agonist mode; stronger effect = higher value | B-score at 10 µM | actives 3% (n = 64,000);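 active means fluorescence rise, raw or as B-score row- and column-corrected plate score, outside the 99.7% band of its plate's samples, either direction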
Jurkat viability: cytotoxicity toward Jurkat cells; Jurkat E6.1 viability, ATP luminescence, 48 h; inhibition, % at 4 µM; actives 1.2% (n = 56,000);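 active means inhibition above the mean inhibition of all tested compounds plus 3 SD, cut at about 28% in these data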
S1P1 ag-PAM: S1P1 (human) agonism or agonism potentiation; P21453; S1P1 CRE-bla cells, forskolin, beta-lactamase FRET, potentiator mode; S1P1 agonist co-added at EC20, 2 nM; 100% = saturating reference agonist, 0% = basal; activation, % at 9.5 µM; actives 0.57% (n = 56,000); AID 449;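 active means activation above a cutoff set at the mean activation of all tested compounds plus 3 SD, cut at about 54% in these data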;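 further: forskolin at 4 µM as EC80 and the EC20 agonist is SEW2871; 100% = SEW2871 at its EC100 plus forskolin at EC80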
M1 antagonist: blocks the rat M1 muscarinic receptor response to acetylcholine; P08482; CHO-M1 cells, Fluo-4 calcium, ACh EC80 antagonist mode; stronger effect = lower value; B-score at 10 µM; actives 3.4% (n = 64,000); AID 628;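 active means calcium fluorescence response, raw or row-and-column corrected B-score, differing from the plate sample mean either way at a set confidence level, mostly lower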
Target sequence (P08482 whole entry, looked up): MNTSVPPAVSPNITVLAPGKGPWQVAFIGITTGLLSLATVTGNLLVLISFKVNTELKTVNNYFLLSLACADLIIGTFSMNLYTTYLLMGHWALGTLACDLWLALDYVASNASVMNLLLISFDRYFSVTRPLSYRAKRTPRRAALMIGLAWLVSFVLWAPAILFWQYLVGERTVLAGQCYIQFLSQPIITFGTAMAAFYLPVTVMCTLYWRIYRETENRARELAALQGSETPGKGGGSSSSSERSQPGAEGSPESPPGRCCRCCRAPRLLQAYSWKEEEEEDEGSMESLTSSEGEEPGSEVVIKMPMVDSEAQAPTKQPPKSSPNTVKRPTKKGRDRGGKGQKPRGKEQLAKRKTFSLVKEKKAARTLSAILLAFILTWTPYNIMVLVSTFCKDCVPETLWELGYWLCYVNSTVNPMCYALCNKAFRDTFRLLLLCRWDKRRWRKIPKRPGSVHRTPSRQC
JNK3 inh: JNK3 (human) kinase inhibition; actives 0.61% (n = 60,000); AID 746; inhibition, % at 8 µM; P53779; purified JNK3 kinase activity, HTS; in the data active means inhibition above about 17%;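 further: 0% = DMSO and 100% = reference inhibitor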
M1 antag conf: confirmation of rat M1 muscarinic receptor antagonists; CHO-M1 cells, Fluo-4 calcium, ACh EC80 antagonism; stronger effect = lower value; actives 43% (n = 1,700); AID 677; calcium response (max-min fluorescence) at 10 µM; shares compounds with M1 antagonist;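 active means calcium response below the same-plate mean of wells given acetylcholine alone at its 80%-effect dose, minus 3 SD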;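 further: raw fluorescence intensity difference in arbitrary instrument units and not normalized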
mGluR4 antag: selectivity test for M1 antagonists: human mGluR4 receptor; actives 0.9% (n = 1,700); CHO-mGluR4 calcium flux, Fluo-4 fluorescence, glutamate EC80; stronger effect = lower value; fluorescence response (max-min) at 10 µM; shares compounds with M1 antagonist; AID 678;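 active means fluorescence response below the plate's average for near-maximal glutamate wells, less 3 SD of those wells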;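 further: raw unnormalized fluorescence span taken in the window right after glutamate addition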
* marks the source's active call; other numbers are inactive results; . = no result given.

SMILES	S1P3 agonist	M1 ag	Jurkat viability	S1P1 ag-PAM	M1 antagonist	JNK3 inh	M1 antag conf	mGluR4 antag
O=C(NC1CCN(Cc2ccccc2)CC1)C1COc2ccccc2O1 (stereo not drawn)	0	-0.023	0	3	-4.5*	-5	377*	252
CCc1c(C)nc2ncnn2c1N1CCC(C(=O)Nc2cccc(C(C)=O)c2)CC1	0	1.2	-2	-12	0.5	3	.	.
CCCCN(C(=O)c1ccc(Cl)cc1)C1CC2CCC(C1)N2C (stereo not drawn)	0	-0.08	0	-17	-2.1*	1	369*	238
O=C(COc1ccc(S(=O)(=O)NC2CCCCC2)cc1)Nc1ccc2c(c1)OCCO2	-1	0.018	8	14	0.059	-2	.	.
CC1CCCCN1C(=O)CSc1nnc(-c2ccc(Cl)s2)o1 (stereo not drawn)	-1	.	-4	23	.	5	.	.
CCC(=O)Nc1cccc(NC(=O)c2ccc3c(c2)OCCO3)c1	-1	0.23	-4	-20	-2.6*	5	605	216
Oc1ccccc1-c1cc(-c2ccc3c(c2)OCCO3)n[nH]1	.	-0.021	.	.	0.38	.	.	.
Cn1c(CCN2CCCCC2)nc2cc(NS(=O)(=O)c3ccccc3)ccc21	0	0.085	4	15	-5.2*	-5	448*	239
CCOc1ccccc1NC1c2ccccc2C(=O)N1Cc1ccco1 (stereo not drawn)	0	0.3	6	1	-0.86*	4	531	247
O=C(CCN1CCc2ccccc2CC1)c1ccc2c(c1)OCCO2	0	0.069	.	53	-3.9*	0	215*	194
Cc1ccc(C)c(C2=CSC3=NCCN23)c1	0	-0.77	-1	0	-0.16	3	.	.
COc1ccccc1N1CCN(C(=O)c2ccc(NC(C)=O)cc2)CC1	0	0.22	0	-2	-0.11	5	.	.
CC1=NC(Nc2nc(C)c3ccccc3n2)=NC(C)(C)C1	-1	-0.17	16	-76	-9.6*	2	224*	212
COCc1[nH]nc2c1C(c1ccsc1)C(C#N)=C(N)O2 (stereo not drawn)	0	-0.019	2	1	-2.7*	-2	552	200
Cc1cc(Cn2ccnc2)c(C)cc1Cn1ccnc1	0	-0.41	.	-12	-2*	0	559	266
COC(=O)C1=C(C)NC(=O)NC1c1cn(-c2ccccc2)nc1-c1cccs1 (stereo not drawn)	.	-1.1	.	.	-2.7*	.	429	203
Brc1[nH]nc2ccccc12	.	-0.44	.	.	0.34	.	.	.
CCOC(=O)c1cccc(NC(=O)CSc2nnc(-c3cccnc3)n2CC)c1	-1	1.1	4	10	-0.47	7	.	.
Clc1ccccc1OCc1nc(-c2ccncc2)no1	-1	-0.45	1	.	-1.3	-2	.	.
O=c1c2ccccc2[nH]c(=S)n1CCN1CCN(Cc2ccccc2)CC1	0	-0.26	3	-16	-4.2*	2	508*	176
COc1ccc(-n2cnnc2SCC(=O)c2ccc(S(=O)(=O)N3CCOCC3)cc2)cc1	0	-0.04	-9	9	-1	1	.	.
Cn1nnnc1SCC(=O)N1c2ccccc2Sc2ccc(Cl)cc21	-1	0.0043	2	-11	-2.7*	-7	446*	231
CCSc1nncn1/N=C/c1ccc(OC)c(OC)c1	-1	1.4	-8	-52	1.9	-4	.	.
COC(=O)c1[nH]c2ccc(Cl)cc2c1NC(=O)CCN1CCN(C2CCCCC2)CC1	-2	-0.02	1	-6	-9.6*	4	51*	213
CC(C)C(=O)Nc1ccc(NC(=O)c2cccc(F)c2)cn1	0	-1.5	3	1	0.7	0	.	.
SMILES	S1P3 agonist	M1 ag	Jurkat viability	S1P1 ag-PAM	M1 antagonist	JNK3 inh	M1 antag conf	mGluR4 antag
O=C1CC(c2ccc(Cl)cc2)CC(O)=C1C=NCCN1CCNCC1 (stereo not drawn)	.	-0.58	.	.	-5.3*	.	512*	184
O=S(=O)(c1ccc(OCC(O)CN2CCC(Cc3ccccc3)CC2)cc1)N1CCOCC1 (stereo not drawn)	-1	-0.38	10	14	-1*	-1	458	212
CCSc1nc2c([nH]c3ccccc32)c(=O)n1C	0	-0.12	-4	-20	-4.2*	-3	443	214
CCCN1Cc2cccc(C(=O)Nc3ccc(N4CCN(CC)CC4)cc3)c2C1=O	0	-0.018	-8	2	-1.7*	-5	354*	210
O=c1c2c3c(sc2nc2n1CCCCC2)CCCC3	-1	.	7	-28	.	10	.	.
CCN(CC)C(NC(=O)c1ccccc1)C(=O)c1ccccc1 (stereo not drawn)	-1	-0.56	1	17	-0.047	2	.	.
O=C(CN1CCN(CCOCCO)CC1)N1c2ccccc2Sc2ccc(Cl)cc21	-1	-0.34	6	-18	-17*	7	24*	236
CCN(CC)S(=O)(=O)c1ccc(C(=O)OC2CCCCC2CN(C)C)cc1 (stereo not drawn)	0	0.048	5	7	-4.6*	-3	509	219
COc1ccc(S(=O)(=O)N(C)c2ccc(OCC(=O)Nc3cc(C)on3)cc2)cc1	-1	-0.64	-4	-10	-2.8*	-1	604	218
COc1ccc(S(=O)(=O)n2ccnc2)c2cccnc12	1	0.33	-2	-6	0.091	-5	.	.
CCN1C(=C2C(=O)c3ccccc3C2=O)C=Cc2ccccc21	.	0.052	.	.	0.14	.	.	.
O=C(Cn1cc(C(F)(F)F)ccc1=O)N1CCN(S(=O)(=O)c2ccccc2)CC1	0	-0.13	-1	3	0.32	-8	.	.
O=C(C1CCN(S(=O)(=O)c2cccc3cccnc23)CC1)N1CCCC1	-1	0.3	-1	12	0.054	-3	.	.
CCOC(=O)c1nnn(-c2nonc2NC(C)=O)c1C	0	-0.32	-3	-53	-0.9*	2	574*	178
CCOc1ccc2nc(NS(=O)(=O)c3ccc(NC(C)=O)cc3)sc2c1	0	-0.24	-5	-19	-0.018	3	.	.
Cc1c(C(=O)N2CCN(c3ccccc3)CC2)sc2ncnc(N3CCN(c4ccccc4)CC3)c12	-1	0.00086	6	1	0.59	0	.	.
Cc1ccc(Cn2nnc3c(=O)n(Cc4cccc(C)c4)cnc32)cc1	0	-1.2	2	15	-3.4*	-2	481*	205
O=C(O)c1cc2n(n1)C(C(F)(F)F)CC(c1ccco1)N2 (stereo not drawn)	0	0.044	3	.	0	1	.	.

Screening results: PubChem BioAssay, several laboratories
